Measurements reported in publication PMC3240686 (Journal of medicinal chemistry, 2011).

Tests used:
[1] = system: carrageenan-induced thermal hyperalgesia; assay: Carrageenan-induced thermal hyperalgesia; type: in vivo; conditions: rats; for activity at inhibiting hyperalgesia: carrageenan model; for antihyperalgesic effect and its duration: oral 100 mg/kg, n=2, time post-carrageenan; for block of development of carrageenan-induced hyperalgesia, i.p.: i.p. injection 10 mg/kg; for block of development of carrageenan-induced hyperalgesia, i.p. / block of carrageenan-induced hyperalgesia, oral: 30 min before carrageenan, n=3
Summary of the method: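 Under light CO2 (80%)/O2 (20%) anaesthesia, rats received subplantar 1% carrageenan in saline (vehicle: saline) into the right hindpaw. For prophylactic dosing, drug or vehicle was given by gavage or i.p. 30 min before carrageenan. Heat hyperalgesia was measured by the Hargreaves plantar test, with an infrared stimulus from below and a 20 s cut-off. The read-out was change in paw-withdrawal latency (s).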

[2] = Relative lipophilicity by reversed phase HPLC retention factors; type: physicochemical; conditions: relative to parent compound 7, isocratic conditions
[3] = Observed acute toxicity in the carrageenan hyperalgesia studies; type: in vivo, rats
[4] = octanol-water, slow stir method
[5] = system: mechano-allodynia after CCI of the sciatic nerve; assay: Chronic constriction injury; type: in vivo; conditions: mice
[6] = Cyclic voltammetry in CH2Cl2; type: physicochemical
[7] = dose 300 mg/kg, 2 h time point, n=6

## Mn(III)-5, 10, 15, 25-tetrakis-phenyl-TCHP Chloride [Compound 12]
[1]
  activity at inhibiting hyperalgesia: active at inhibiting hyperalgesia

## CC(C)Cc1ccc(C(C)C(=O)O)cc1 (centres unmarked) [ibuprofen, reference compound]
[1]; [7]
  % inhibition of hyperalgesia: 99±5%

## Mn(III)-5,15-bis(4-propionyloxymethyl)phenyl-TCHP [Compound 16b]
[2]
  relative lipophilicity by RPHPLC retention factor: progressively more lipophilic
[1]
  antihyperalgesic effect and its duration: strong antihyperalgesic effect out to 3 hours with a decline in this effect occurring in the 4–5 hour time period

## CC(=O)Nc1ccc(O)cc1 [acetaminophen, reference compound]
[1]; [7]
  % inhibition of hyperalgesia: 20±4%

## Mn(III)-TCHP Chloride [Compound 7]
[3]; doses at least 6–8 fold higher than the one needed to block hyperalgesia
  acute toxicity: no observable acute toxicities
[4]
  LogP: 3.77
[1]; 100 mg/kg oral gavage at 3 h post carrageenan, 4 hour time point
  reversal of established hyperalgesia: pain at 1 h after dosing: pain was substantially reduced
[1]
  block of development of carrageenan-induced hyperalgesia, i.p.: blocked the development of carrageenan-induced hyperalgesia
[1]; oral gavage 100 mg/kg
  block of carrageenan-induced hyperalgesia, oral: able to block hyperalgesia when given orally
[1]; oral gavage 100 mg/kg, for 2 h
  % inhibition of hyperalgesia: ~100%
[1]; oral gavage 100 mg/kg, out to 5 h
  inhibitory effect at late time: substantial inhibitory effect maintained out to 5 h
[5]; oral 10–100 mg/kg
  effect on withdrawal responses of contralateral paws: no effect
[5]; oral 10–100 mg/kg at time of peak mechano-allodynia, n=4
  reversal of neuropathic pain (mechano-allodynia): rapid, dose-dependent and near-to-maximal reversal of neuropathic pain within 1h post-dosing
[5]; oral, at time of peak reversal, n=4
  95% CI of ED50: 15.64 to 51.67 mg/kg/day
[5]; oral, day 7 after CCI, at time of peak reversal, n=4
  ED50, reversal of mechano-allodynia: 28 mg/kg

## Mn(III)-5,15-bis(4-isobutyryloxymethyl)phenyl-TCHP [Compound 16c]
[2]
  relative lipophilicity by RPHPLC retention factor: progressively more lipophilic
[1]
  antihyperalgesic effect and its duration: potent anti-hyperalgesic action out to the 5 hour time point

## Mn(III)-5,15-bis(4-hydroxymethyl)phenyl-TCHP [Compound 15]
[2]
  relative lipophilicity by RPHPLC retention factor: substantially less lipophilic than parent compound 7
[1]
  antihyperalgesic effect and its duration: excellent potency out to the 5 hour time point

## CC(=O)Oc1ccccc1C(=O)O [aspirin, reference compound]
[1]; [7]
  % inhibition of hyperalgesia: 50±6%

## Mn(III)-5,15-di-phenyl-TCHP Chloride [Compound 10]
[1]
  activity at inhibiting hyperalgesia: active at inhibiting hyperalgesia
[6]; cyclic voltammetry in CH2Cl2
  reversible (presumably porphyrin-based) oxidation potential: 0.89 V. vs. ferrocene
[6]; cyclic voltammetry in CH2Cl2, chemically reversible
  Mn(II/III) couple: −0.79 V vs. ferrocene

## CC[n+]1ccccc1-c1c2nc(c(-c3cccc[n+]3CC)c3ccc([n-]3)c(-c3cccc[n+]3CC)c3nc(c(-c4cccc[n+]4CC)c4ccc1[n-]4)C=C3)C=C2.[Mn+3] [Mn(III)-TE-2-PyP^5+, Mn(III) meso-tetrakis[(N-ethyl)pyridinium-2-yl]porphyrin (5+), reference compound]
[3]; i.p., 3 fold higher dose than the one required to block hyperalgesia
  mortality: 100%
[1]
  block of development of carrageenan-induced hyperalgesia, i.p.: blocked the development of carrageenan-induced hyperalgesia
[1]; oral gavage 100 mg/kg
  block of carrageenan-induced hyperalgesia, oral: only 7 is able to block hyperalgesia when given orally

## Mn(III)-5,15-bis(4-acetoxymethyl)phenyl-TCHP [Compound 16a]
[2]
  relative lipophilicity by RPHPLC retention factor: progressively more lipophilic
[1]
  antihyperalgesic effect and its duration: strong antihyperalgesic effect out to 2 hours post-carrageenan but the effect was lost at 3 hours
